Our source for the IC50 values is BindingDB's records for doi:10.1021/jm00108a037 (Katholieke Universiteit Leuven, 1991).

The target in assay [1] is T1, Acyl-protein thioesterase 1 (Rattus norvegicus, UniProt P70470). In words: ChEBML_100186. The source says:
in vitro inhibitory activity against Lysosomal phospholipase A1 consisting of negatively charged liposomes and lysosomal extracts. p<0.05

The target in assay [2] is T1, Acyl-protein thioesterase 1. In words: in vitro inhibitory activity against Lysosomal phospholipase A1 consisting of negatively charged liposomes and lysosomal extracts. An outline of the steps: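 Lysosomal phospholipase activity measured on labeled phosphatidylcholine incorporated into negatively charged liposomes, read as release of labeled lysophosphatidylcholine.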

T1 sequence (P70470 whole entry): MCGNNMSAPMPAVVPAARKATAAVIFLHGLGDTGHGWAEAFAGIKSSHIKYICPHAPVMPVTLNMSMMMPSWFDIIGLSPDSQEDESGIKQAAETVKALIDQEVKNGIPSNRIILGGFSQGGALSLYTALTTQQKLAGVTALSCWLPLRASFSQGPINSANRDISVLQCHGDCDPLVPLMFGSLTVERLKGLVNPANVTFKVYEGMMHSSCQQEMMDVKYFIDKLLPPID

Take `NCC1OC(OC2C(N)CC(N)(CO)C(OC3OC(CO)C(O)C(N)C3O)C2O)C(N)C(O)C1O` (centres undefined): the IC50 in assay [1] came to 79 µM.
`NCC1OC(OC2C(N)CC(N)(CO)C(OC3OC(CCl)C(O)C(N)C3O)C2O)C(N)C(O)C1O` (centres undefined) displayed a concentration for half-maximal inhibition (IC50) in assay [2] of 105 µM.
On the same count and under the same terms, as for `CC(=O)NCC1OC(OC2C(O)C(OC3OC(CN)C(O)C(O)C3N)C(N)CC2(N)CO)C(O)C(N)C1O` (centres undefined), the figure is 119 µM.
Consider `[N-]=[N+]=NCC1OC(OC2C(O)C(OC3OC(CN)C(O)C(O)C3N)C(N)CC2(N)CO)C(O)C(N)C1O` (centres undefined), for which, in assay [1], 95 µM corresponded to half-maximal inhibition (IC50).
